Compound activity deposited in PubChem BioAssay by several laboratories.
The list is not random: actives were taken first. Their share in the collection is about 0.23%.
Bfl-1 Bim block = disrupts Bim binding to human Bfl-1; Q16548; Bead-based flow cytometry, Bim-Bfl-1 binding inhibition; inhibition, % at 10 µM; 190,000 compounds, 0.12% hits
Bim-Bcl-XL = disrupts Bim peptide binding to human Bcl-XL. bead flow cytometry, fluorescence. inhibition, % at 10 µM. 190,000 compounds, 0.04% hits
Target sequence (Q07817 whole entry, looked up): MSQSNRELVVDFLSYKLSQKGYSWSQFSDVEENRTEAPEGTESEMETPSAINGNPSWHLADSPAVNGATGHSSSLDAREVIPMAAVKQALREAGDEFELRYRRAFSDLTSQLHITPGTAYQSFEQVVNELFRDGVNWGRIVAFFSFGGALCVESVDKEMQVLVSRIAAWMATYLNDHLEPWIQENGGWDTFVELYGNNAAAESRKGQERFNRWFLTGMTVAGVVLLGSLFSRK
Rad51 HR inh = blocks human Rad51 in homologous recombination | Q06609 | hRad51 DNA strand exchange, fluorescence dequenching | inhibition, % at 10 µM | 200,000 compounds, 0.085% hits;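 active = inhibition above 40% at the single screening dose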
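material = hRad51 filaments on single-stranded DNA | reagent = Donor/quencher-labelled 47-bp dsDNA substrate | compound = 10 µM final, single point | schedule = strand-exchange reaction 15 min at room temperature | measured by = fluorescein emission 520 nm, excitation 485 nm | read-out basis = % inhibition versus plate control and blank means | benchmarks = plate controls and plate blanks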
Bcl-B Bim block = disrupts Bim peptide binding to human Bcl-B. bead-based flow cytometry. Q9HD36. 190,000 compounds, 0.073% hits. inhibition, % at 10 µM
Bcl-2 Bim block = inhibitors of Bim-Bcl-2 interaction, human; Bead-based flow cytometry, Bim peptide-Bcl-2 binding; inhibition, % at 10 µM; 190,000 compounds, 0.06% hits; P10415; AID 950; in the data active = inhibition above about 40%
Bcl-W Bim block = human Bim-Bcl-W interaction inhibition; Q92843; AID 952; 190,000 compounds, 0.02% hits; inhibition, % at 10 µM; bead-based flow cytometry, Bim peptide-Bcl-W binding;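 also: higher means less fluorescent Bim peptide bound to Bcl-W beads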
Target sequence (Q92843 whole entry, looked up): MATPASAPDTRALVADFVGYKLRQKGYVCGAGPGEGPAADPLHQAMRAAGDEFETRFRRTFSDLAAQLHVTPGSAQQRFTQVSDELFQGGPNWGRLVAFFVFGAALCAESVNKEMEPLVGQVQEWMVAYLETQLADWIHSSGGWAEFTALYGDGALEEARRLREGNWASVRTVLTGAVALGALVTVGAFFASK
Numbers stand for hits; 0 = inactive; - = no result given. Rule as the data show it, unless noted: active = inhibition above about 40%.

SMILES	Bfl-1 Bim block	Bim-Bcl-XL	Rad51 HR inh	Bcl-B Bim block	Bcl-2 Bim block	Bcl-W Bim block
CNC(=O)Nc1ccccc1C(=O)Nc1ccccc1	-	-	0	-	-	-
CCCS(=O)(=O)N1CCCC(C(=O)N2CCN(C(=O)OCC)CC2)C1 (stereo not given)	0	0	69	0	0	0
COc1ccc(S(=O)(=O)n2cnc(C)c2)cc1	0	0	0	0	0	0
Cc1ccc(-c2ccc(=O)n(CC(=O)NCc3ccc(F)cc3)n2)cc1	0	0	50	0	0	0
O=C(NC(=S)Nc1cccc(O)c1)c1ccco1	-	-	0	-	-	-
Cc1noc(C)c1COc1ccc(C(=O)Nc2cccnc2)cc1	0	0	0	43	0	0
COc1ccc(Cl)cc1-n1c(C)cc(C=O)c1C	62	0	0	84	86	0
COCCNc1nc(-c2cc(C(=O)Nc3ccccc3)on2)cc(C(C)C)n1	-	-	0	-	-	-
O=C(NCc1ccncc1)c1nc(-c2cccs2)no1	0	0	0	0	0	0
O=C(CSc1ccc2nnc(-c3ccccn3)n2n1)Nc1nccs1	0	40	0	0	0	0
CCc1ccc(N2C(=O)Nc3ccccc3C2(O)C(=O)N2CCN(c3ccccn3)CC2)cc1 (stereo not given)	0	0	0	0	0	0
COc1cc(CNc2ccc(N3CCCC3)cc2)cc(Cl)c1OC	48	0	0	0	0	0
CCOc1cc(CNc2ccc(N3CCCC3)cc2)cc(Cl)c1OC	0	0	-	0	0	0
Nc1c(C(=O)N/N=C/c2ccc([N+](=O)[O-])cc2)sc2nnc(-c3ccccc3)c(-c3ccccc3)c12	-	-	0	-	-	-
CC(C)(C)NC(=O)CCN(/N=C/c1ccc([N+](=O)[O-])o1)C1=NS(=O)(=O)c2ccccc21	0	53	0	0	0	0
O=C(Nc1c(O)c2ccccc2[nH]c1=O)c1ccco1	-	-	0	-	-	-
Cc1ccc(/C=N/NC(=O)CSc2nnc(-c3ccc(Cl)cc3)n2-c2ccccc2)o1	0	0	0	48	0	0
NC(=S)NC(=O)/C=C/c1ccccc1	0	0	41	0	0	0
O=C(CNc1ccccc1)N/N=C/c1ccc([N+](=O)[O-])o1	0	0	0	0	0	0
COc1ccc(N(C(=O)c2cc3ccccc3oc2=O)C2C=CS(=O)(=O)C2)cc1 (stereo not given)	0	0	0	0	0	0
O=C(CSc1nnc(-c2ccc(Cl)cc2)n1-c1ccc(Cl)cc1)N/N=C/c1ccco1	0	0	0	0	0	0
CCN(CC(=O)Nc1cccc(C#N)c1)CC(=O)Nc1cccc(OC)c1	0	0	0	0	0	0
O=C1CCc2cc(S(=O)(=O)NC(C(=O)NCc3cccnc3)c3ccccc3)ccc2N1 (stereo not given)	0	0	0	0	0	0
COc1cccc(OC)c1-c1nn(-c2ncc(C(F)(F)F)cc2Cl)c(=O)o1	-	-	0	-	-	-
C=CCNC(=S)N/N=C/c1cccc([N+](=O)[O-])c1	0	0	0	0	0	0
SMILES	Bfl-1 Bim block	Bim-Bcl-XL	Rad51 HR inh	Bcl-B Bim block	Bcl-2 Bim block	Bcl-W Bim block
COc1ccccc1NC(=O)Cn1cncc1-c1ccc([N+](=O)[O-])cc1	0	0	-	0	0	0
COc1ccc(C2C(=O)c3ccccc3C2=O)c(OC)c1	0	0	100	0	0	0
O=C(OCc1nc2ccccc2[nH]1)C12CC3CC(CC(C3)C1)C2	0	0	0	42	0	0
CN(CC(=O)O/N=C(\N)c1ccc([N+](=O)[O-])cc1)S(=O)(=O)c1ccccc1	0	0	0	72	0	0
COc1ccc(CCNC(=O)c2ccc3nc(-c4ccco4)c(-c4ccco4)nc3c2)cc1OC	42	0	-	0	0	0
CN(C)/C=C1\NC(=S)N(c2ccccc2)C1=O	0	0	0	0	0	0
CC(C)Cc1cc(-c2ccco2)c(C#N)c(N)n1	73	0	0	93	90	0
COc1cc(C)c2c(c1C=O)Oc1c(c(C)c(O)c3c1C(O)OC3=O)OC2=O (stereo not given)	0	0	47	0	0	0
C=CCNc1oc(-c2ccc(OC)cc2)nc1C#N	0	0	89	0	0	0
O=C1N/C(=C/c2cccn2-c2ccccc2)C(=O)N1Cc1ccc(F)cc1	42	0	0	0	0	0
O=c1[nH]c(=O)c2nnc(N/N=C/c3ccccc3F)nc2[nH]1	-	-	0	-	-	-
